# Sampled rows, rich in hits. Any-hit rate of the full collection: about 3.5%.
# DENV2 CPE rescue: inhibitors of DENV2 cytopathic effect, primary screen, cell-based, plate reader, single concentration | DENV2-infected cells, cytopathic effect rescue | CPE inhibition, % at 9.99 µM | 350,000 compounds, 1.7% hits | AID 651640, 2012; in the data active = CPE inhibition above about 20%, passing the limit was not always enough; inconclusive = no clear call, values can overlap the other calls; tested in BHK-21 cells;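 also: 0% = median of neutral control wells and 100% = median of positive control wells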
# Env fusion inh: inhibitors of HIV-1 Env-driven cell-cell fusion, primary screen, HeLa-JRFL effector, CEM21 target cells, luciferase; 360,000 compounds, 1.1% hits; inhibition, % at 12.3 µM;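 active = mean replicate inhibition score of at least 50 and every replicate individually at or above 50; inconclusive = only one of the two criteria met; inactive = mean below 50 and not all replicates reaching 50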;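 also: 0% = plate neutral controls and 100% = maraviroc near 300 nM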
# PglD inh: C. jejuni PglD acetyltransferase inhibitors, primary screen, biochemical, DTNB colorimetric, single point; UDP-N-acetylbacillosamine N-acetyltransferase PglD (Campylobacter jejuni); AID 602405, 2012; 360,000 compounds, 0.098% hits; inhibition, % at 12.5 µM; purified PglD enzyme, DTNB colorimetric CoA detection; in the data active = inhibition above about 16%, passing the limit was not always enough; inconclusive = no clear call, values can overlap the other calls
# rRNA inh HTS: reduced GFP signal of wild-type E. coli, primary screen, bacterial rRNA inhibitor project, GFP/RFP fluorescence, OD600, single point. E. coli WT GFP vs humanized-ribosome RFP mutants, 24 h; hits give low values; DMSO median 0, no signal -100. 350,000 compounds, 1.6% hits. GFP signal change (wild-type ribosome), % (no concentration beside the values);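 active = significant combined selectivity score with lowered wild-type GFP, culture density cut under 30%, mutant RFP and density less affected; inactive = any of these conditions unmet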
# FN deposit inh: inhibitors of fibronectin matrix deposition, primary screen, AH1F cells, Alexa488-fibronectin fluorescence, plate reader; 350,000 compounds, 0.086% hits; AH1F fibroblasts, overnight; inhibition, % at 12.6 µM;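 active = mean inhibition across replicates of 30% or more, regardless of how many single replicates reach that level; inconclusive = mean under 30% yet at least half of replicates reach 30%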;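 also: positive control wells lacked labelled fibronectin entirely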
#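 Assay system: AH1F fibroblasts / Quantity: 10000 cells per well / Medium: DMEM plus 2% serum, read in PBS / Reagent: labelled fibronectin 24 nM / Dosing: single dose, pinned / Times: 1 h cell attachment, overnight exposure to compound and label / Signal: fluorescence, ex 485 nm, em 525 nm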
# PGC1a acetyl inh: inhibitors of PGC1a acetylation signal, primary screen, cell-based, U2OS, AlphaScreen, inhibitor mode. AlphaScreen anti-acetyl-lysine; with virally co-expressed GCN5 acetyltransferase. inhibition, % at 15.6 µM. 350,000 compounds, 0.17% hits;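 active = every replicate shows inhibition of at least 40%; inconclusive = mean inhibition at least 40% but some replicate below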;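 also: 0% = neutral control wells and 100% = positive control wells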
# * hit, by the source's call; ? = inconclusive; · = no result shown; [ ] = another dose, or the depositor's remark.
SMILES,DENV2 CPE rescue,Env fusion inh,PglD inh,rRNA inh HTS,FN deposit inh,PGC1a acetyl inh
O=C(C[n+]1ccccc1)N/N=C/c1cc(Br)cc(Br)c1O,·,·,-2,·,·,-7
Cc1ccc(-c2ccc([C@H]3[C@@H](CO)N4CCCCN(S(=O)(=O)c5ccccc5C)C[C@@H]34)cc2)cc1,-15,·,-7,6,·,-5
Cc1cccc(-c2ccc3[nH]c4c(c3c2)CCN2C[C@@H]([C@H](C)O)[C@@H](N(C)C(=O)Nc3ccc(F)cc3)C[C@@H]42)c1,-12,22,-6,-22*,·,-3
COc1cccc(CNC(=O)C[C@@H]2CC[C@@H](NS(=O)(=O)c3ccccc3OC)[C@H](CO)O2)c1,-3,16[16.7 µM],1,2,·,2
CN(C)CCNc1oc(COc2ccc(-c3ccccc3)cc2)nc1C#N,1,·,6,-36*,·,58*
COc1cccc(CNC(=O)CCC2CCCN(C/C=C/c3ccccc3OC)C2)c1 (stereo not drawn),8,28,-1,0,-3,3
Cc1ccc(S(=O)(=O)N(C)C[C@@H]2OCCCC[C@H](C)Oc3ccc(NS(=O)(=O)c4c(C)noc4C)cc3C(=O)N([C@H](C)CO)C[C@H]2C)cc1,112*,-36[16.7 µM],1,3,5,5
CCOC(=O)N1CCC(C(=O)NNC(=O)c2ccc(Cl)cc2Cl)CC1,45*,-2,1,7,-3,8
C[C@@H]1CN([C@@H](C)CO)C(=O)c2cc(NC(=O)Nc3cccc4ccccc34)ccc2O[C@H]1CN(C)C(=O)NC1CCCCC1,-7,-17[16.7 µM],-3,1,-23,-11
Oc1c(Cl)cc(Cl)cc1/C=N/Nc1ncc(Br)cn1,4,8,-4,5,2,·
Cc1ccc(C(=O)NCc2ccc3c(c2)OCO3)cc1,-3,-16,-1,-2,1,7
O=C(C[C@@H]1C[C@H]2c3cc(NC(=O)NC4CCCCC4)ccc3O[C@H]2[C@@H](CO)O1)NCc1ccncc1,-12,61*[16.7 µM],6,1,-7,-2
COc1ccc(-c2cc(-c3ccccc3)c(C#N)c(S(C)=O)n2)cc1 (stereo not drawn),·,-84,-1,·,-7,85*
C[C@@H]1CCCCO[C@H](CN(C)CC2CCCCC2)[C@@H](C)CN([C@H](C)CO)C(=O)c2cc(NC(=O)CCC(F)(F)F)ccc2O1,52*,-13[16.7 µM],1,1,·,-1
O=C(NC(=S)Nc1cccc2c(O)cccc12)c1ccco1,-9,-21,4,-16,·,-8
CC1(C)CC(c2nc(-c3ccc([N+](=O)[O-])cc3)cs2)CCO1 (stereo not drawn),1,-6,5,-42*,8,4
Cc1nn(Cc2ccccc2)c(C)c1NC(=O)CSc1nc(-c2ccccc2)nc2c1cnn2-c1ccccc1,·,·,10,·,·,4
Cc1ccc(/C=C/C(=O)N(Cc2cccs2)C2CCS(=O)(=O)C2)cc1 (stereo not drawn),-4,11,-1,-29*,-4,-1
COc1ccc2c3c(n(C)c2c1)[C@H](CO)N(C(=O)C1CC1)CC31CCN(Cc2cccc(F)c2)CC1,-24,·,·,-2,9,4
CCNC(=O)C[C@H]1CC[C@H]2[C@@H](COc3ccc(NC(=O)c4cccc(OC)c4)cc3C(=O)N2C)O1,7,5[16.7 µM],-1,-1,-9,12
CC(=O)/C(C#N)=C1\NC(=O)C(Cc2ccc(C)c(Cl)c2)S1 (stereo not drawn),87*,-65,6,-34,-2,-15
C=CCNC(=O)N1c2ccccc2Sc2ccccc21,0,0,6,-24*,-1,13
CC(C)(C)C1CCC(OCC(O)CN2CCN(c3ccccn3)CC2)CC1 (stereo not drawn),4,23,·,-35*,2,1
COCC(=O)Nc1ccc2c(c1)C(=O)N(C)C[C@@H](OC)[C@@H](C)CN(C(=O)c1cccnc1)[C@H](C)CO2,4,·,0,2,-3,4
Nc1ncccc1C(=O)OCC(=O)N1CCN(S(=O)(=O)c2ccc(Cl)cc2)CC1,45*,·,-6,-1,·,14
SMILES,DENV2 CPE rescue,Env fusion inh,PglD inh,rRNA inh HTS,FN deposit inh,PGC1a acetyl inh
O=C(Nc1ccc(F)cc1)Nc1ccc2c(c1)[C@@H]1C[C@H](CC(=O)N3CCCCC3)O[C@@H](CO)[C@@H]1O2,-3,75*[16.7 µM],3,-3,-10,-6
Cc1ccc(NC2CCCN(C(=O)c3ccoc3C)C2)cc1C (stereo not drawn),28*,20,-4,-2,·,-13
Cc1ccc(NC(=O)CSc2nnc(CN3CCOCC3)n2C)cc1C,·,3,·,·,12,-6
CC(C)[C@H]1COCc2cn(nn2)CC[C@@H](C)C(=O)N1,·,·,·,7,-10,·
COc1ccc([C@@H]2[C@@H]3C(=O)N(C(C)(C)C)C(=O)[C@@H]3[C@]3(CC(C)C)C(=O)N(c4ccc(C(F)(F)F)cc4)C(=O)N23)cc1,-7,109*,-4,-6,-1,·
Cc1ccc2oc(-c3cccc(N)c3)nc2c1,·,-128,-3,-23*,-7,-10
CCCCOC(=O)/C=C/c1c(C)[nH]c(=O)[nH]c1=O,4,3,·,-34*,8,·
COc1ccc(NC(=O)Nc2ccc3c(c2)C(=O)N([C@H](C)CO)C[C@@H](C)[C@H](CN(C)S(=O)(=O)c2ccccc2)OCCCC[C@H](C)O3)cc1,30*,-19[16.7 µM],0,2,-8,-9
CCCc1nc2ccccc2n1Cc1ccccc1OC,0,3,-2,-45*,6,5
COc1ccc(CN2CCNC(=O)C2CC(=O)NCCc2nc(C)c3c(n2)CCC3)cc1C (stereo not drawn),5,9,3,3,5,8
